In ChEMBL document CHEMBL1130400, “Discovery of a novel, selective, and orally bioavailable class of thrombin inhibitors incorporating aminopyridyl moieties at the P1 position” (J Med Chem, 1997):

How the values were obtained:
[1] = target: T1, Coagulation factor X (Homo sapiens, UniProt P00742); test: (§1) In vitro inhibitory activity against Coagulation factor X
In short: (§2)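 Ki from the dependence of initial rate on inhibitor concentration. Proteinase (human FXa, or bovine trypsin) equilibrated with inhibitor, then chromogenic substrate added. p-Nitroaniline release followed as the absorbance increase at 405 nm.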

[2] = target: Prothrombin (Homo sapiens, UniProt P00734); test: In vitro inhibitory activity against human thrombin(IIa)
[3] = target: T2, Serine protease 1 (Bos taurus, UniProt P00760); test: In vitro inhibitory activity against bovine trypsin; in short: as §2
T2 sequence (P00760 whole entry): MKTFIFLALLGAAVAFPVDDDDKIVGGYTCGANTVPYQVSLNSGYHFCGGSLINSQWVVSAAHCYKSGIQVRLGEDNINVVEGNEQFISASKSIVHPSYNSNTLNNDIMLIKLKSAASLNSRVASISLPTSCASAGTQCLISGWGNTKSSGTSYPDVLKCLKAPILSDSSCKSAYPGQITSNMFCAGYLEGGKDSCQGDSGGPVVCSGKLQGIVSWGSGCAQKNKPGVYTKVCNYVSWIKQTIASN

[4] = Maximum plasma concentration after p.o. (10 mpk) administration in rats.; assay type: ADME, organism-based; set-up: route oral; details: rat, po, 10 mg/kg
In short: (§3)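 Rats were anesthetized and fitted with catheters in the left jugular vein (dosing) and left carotid artery (sampling). Next day, conscious rats were dosed iv at 2 mpk or orally by gastric lavage at 10 mpk. Blood was drawn before dosing and at increasing times after. Plasma inhibitor levels gave concentration–time curves. F was derived by comparing dose-normalized AUCs from oral and iv dosing.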

[5] = Partition coefficient (logP); assay type: physicochemical; details: octanol/water
[6] = Maximum time of retention in plasma, after peroral (10 mpk) administration in rats.; assay type: ADME, organism-based; details: rat, po, 10 mg/kg; in short: as §3
[7] = Oral bioavailability in rat; assay type: ADME, organism-based; details: in vivo; in short: as §3
[8] = Half life in rats; assay type: ADME, organism-based; details: rat, in vivo; in short: as §3
[9] = pKa was determined; assay type: physicochemical
[10] = Clearance values in rats after iv administration.; assay type: ADME, organism-based; details: rat, in vivo; in short: as §3
[11] = target: T1, Coagulation factor X; test: as §1; remark: listed apart in the source
In short: (§4)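 Ki values for bovine trypsin and human factor Xa came from the inhibitor-concentration dependence of the initial rate of p-nitroaniline release. Enzyme and inhibitor were equilibrated first, then chromogenic substrate was added, and the rate of absorbance increase at 405 nm was followed.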

[12] = target: T2, Serine protease 1; test: In vitro iinhibitory activity against bovine trypsin; in short: as §4

T1 sequence (P00742 41-179 limits assumed): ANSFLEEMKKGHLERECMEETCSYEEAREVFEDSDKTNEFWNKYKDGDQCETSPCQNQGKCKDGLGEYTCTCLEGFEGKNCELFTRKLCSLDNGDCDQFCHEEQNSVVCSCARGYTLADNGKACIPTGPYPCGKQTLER
T1 sequence (P00742 235-488 limits assumed): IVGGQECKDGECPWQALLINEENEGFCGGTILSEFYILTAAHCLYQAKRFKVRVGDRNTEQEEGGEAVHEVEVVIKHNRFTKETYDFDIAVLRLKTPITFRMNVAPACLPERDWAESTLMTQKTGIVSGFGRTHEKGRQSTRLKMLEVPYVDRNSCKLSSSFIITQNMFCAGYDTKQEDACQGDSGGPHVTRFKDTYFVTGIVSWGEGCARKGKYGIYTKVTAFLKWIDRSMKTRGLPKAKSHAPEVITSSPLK

| SMILES | Ki [1] [µM] | Ki [2] [µM] | Ki [3] [µM] | other results |
| --- | --- | --- | --- | --- |
| CC(C)(C)OC(=O)N[C@@H](C(=O)N1CCC[C@H]1C(=O)NCc1csc(N)n1)C(c1ccccc1)c1ccccc1 | > 100 | 0.9 | > 100 | – |
| Nc1ccc(CNC(=O)[C@@H]2CCCN2C(=O)[C@@H](Cc2ccc(Cl)c(Cl)c2)NS(=O)(=O)Cc2ccccc2)cn1 | 7.6 | 0.003 | 0.43 | – |
| CC(C)(C)OC(=O)N[C@@H](C(=O)N1CCC[C@H]1C(=O)NCc1ccc(N)nc1)C(C1CCCCC1)C1CCCCC1 | 4.4 | 0.003 | 0.657 | Cmax [4]: 1.43 µM; logP [5]: > 3.35; Tmax [6]: 120 min; bioavailability [7]: 60%; half-life [8]: 35 min; pKa [9]: 6.5; clearance [10]: 1.62 L/h/kg |
| Nc1nc(CNC(=O)[C@@H]2CCCN2C(=O)[C@H](N)C(c2ccccc2)c2ccccc2)cs1 | > 100 | 0.35 | 277 | – |
| CC(C)(C)OC(=O)N[C@@H](C(=O)N1CCC[C@H]1C(=O)NCc1ccc(N)nc1)C(c1ccccc1)c1ccccc1 | > 200 | 0.0076 | 1.3 | – |
| Cc1cc(N)nc(C)c1CNC(=O)[C@@H]1CCCN1C(=O)[C@H](N)C(c1ccccc1)c1ccccc1 | 240 | 0.01 | 8.3 | – |
| Nc1ccc(CNC(=O)[C@@H]2CCCN2C(=O)[C@@H](Cc2ccc(Cl)c(Cl)c2)NS(=O)(=O)Cc2ccccc2)cc1 | 10 | – | 12 | Cmax [4]: 0.66 µM; logP [5]: > 3.68; Tmax [6]: 53 min; bioavailability [7]: 35%; half-life [8]: 20 min; pKa [9]: 4.8; clearance [10]: 4.26 L/h/kg |
| Cc1cc(N)nc(C)c1CNC(=O)[C@@H]1CCCN1C(=O)[C@H](NC(=O)OC(C)(C)C)C(C1CCCCC1)C1CCCCC1 | 16 | 0.0022 | 1.5 | – |
| O=C(NCc1ccccc1)[C@@H]1CCCN1C(=O)[C@@H](Cc1ccc(Cl)c(Cl)c1)NS(=O)(=O)Cc1ccccc1 | 14 | 0.11 | 384 | – |
| Cc1cc(N)nc(C)c1CNC(=O)[C@@H]1CCCN1C(=O)[C@H](N)C(C1CCCCC1)C1CCCCC1 | 160 | – | 3 | – |
| O=C(NCc1cccnc1)[C@@H]1CCCN1C(=O)[C@@H](Cc1ccc(Cl)c(Cl)c1)NS(=O)(=O)Cc1ccccc1 | 230 | 0.38 | 284 | – |
| CN[C@H](Cc1ccccc1)C(=O)N1CCC[C@H]1C(=O)NC[C@H]1CC[C@H](N)CC1 | > 1000 | – | 11 | logP [5]: -1.68; bioavailability [7]: 1%; pKa [9]: 10.2 |
| CC(C)(C)OC(=O)N[C@H](Cc1ccccc1)C(=O)N1CCC[C@H]1C(=O)NCc1ccc(N)cc1 | 420 | 3.7 | 233 | – |
| Nc1cc(CNC(=O)[C@@H]2CCCN2C(=O)[C@@H](Cc2ccc(Cl)c(Cl)c2)NS(=O)(=O)Cc2ccccc2)cs1 | – | 0.13 | 56 | Ki [11]: > 100 µM |
| Nc1nc(CNC(=O)[C@@H]2CCCN2C(=O)[C@H](N)C(C2CCCCC2)C2CCCCC2)cs1 | > 100 | 0.07 | 144 | – |
| O=C(NCc1ccncc1)[C@@H]1CCCN1C(=O)[C@@H](Cc1ccc(Cl)c(Cl)c1)NS(=O)(=O)Cc1ccccc1 | > 200 | 0.51 | 31 | – |
| Cc1cc(N)nc(C)c1CNC(=O)[C@@H]1CCCN1C(=O)[C@H](NC(=O)OC(C)(C)C)C(c1ccccc1)c1ccccc1 | 160 | 0.0036 | 2.5 | Cmax [4]: 0.61 µM; logP [5]: 1.65; Tmax [6]: 53 min; bioavailability [7]: 40%; half-life [8]: 50 min; clearance [10]: 4.56 L/h/kg |
| Cc1cc(N)nc(C)c1CNC(=O)[C@@H]1CCCN1C(=O)[C@@H](Cc1ccc(Cl)c(Cl)c1)NS(=O)(=O)Cc1ccccc1 | 52 | 0.011 | 8.9 | – |
| CC(C)(C)OC(=O)N[C@@H](C(=O)N1CCC[C@H]1C(=O)NCc1csc(N)n1)C(C1CCCCC1)C1CCCCC1 | > 100 | 0.35 | – | Ki [12]: 52 µM |
| CC(C)(C)OC(=O)N[C@@H](C(=O)N1CCC[C@H]1C(=O)NCc1csc(N)c1)C(C1CCCCC1)C1CCCCC1 | 27 | 0.56 | 45 | – |
| Nc1ccc(CNC(=O)[C@@H]2CCCN2C(=O)[C@H](N)C(C2CCCCC2)C2CCCCC2)cn1 | 8.3 | 0.00082 | 1.2 | Cmax [4]: 0.53 µM; logP [5]: 2.21; Tmax [6]: 26 min; bioavailability [7]: 76%; half-life [8]: 102 min; pKa [9]: 6.2; clearance [10]: > 12 L/h/kg |
| Nc1nc(CNC(=O)[C@@H]2CCCN2C(=O)[C@@H](Cc2ccc(Cl)c(Cl)c2)NS(=O)(=O)Cc2ccccc2)cs1 | > 100 | 0.36 | 767 | – |
| Nc1ccc(CNC(=O)[C@@H]2CCCN2C(=O)[C@H](N)C(c2ccccc2)c2ccccc2)cn1 | 94 | 0.012 | 5.4 | – |
